ROMK primary = modulates human ROMK potassium channel activity. B-score at 10 µM. AID 1918. P48048. actives 2% (n = 130,000). Tet-inducible ROMK, thallium flux fluorescence; actives lie on both sides;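 active means signal ratio slope over the read window, or its plate-corrected B-score, at least 3 SD from the plate mean, either direction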;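 further: B-score of the F/F0 ratio slope over 7 to 12 s after thallium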
p97 ATPase inh = human p97 ATPase inhibition; inhibition, % at 8 µM; P55072; actives 0.42% (n = 220,000); AID 1481; recombinant p97 ATPase, Kinase-Glo ATP luminescence, 3 h; in the data active means inhibition above about 15%
PKD1 inh = inhibitors of human PKD1 kinase; Q15139; PKD1 kinase fluorescence polarization assay; inhibition, % (test concentration not listed); actives 0.056% (n = 200,000); AID 797; in the data active means inhibition above about 50%
Target sequence (Q15139 whole entry, looked up): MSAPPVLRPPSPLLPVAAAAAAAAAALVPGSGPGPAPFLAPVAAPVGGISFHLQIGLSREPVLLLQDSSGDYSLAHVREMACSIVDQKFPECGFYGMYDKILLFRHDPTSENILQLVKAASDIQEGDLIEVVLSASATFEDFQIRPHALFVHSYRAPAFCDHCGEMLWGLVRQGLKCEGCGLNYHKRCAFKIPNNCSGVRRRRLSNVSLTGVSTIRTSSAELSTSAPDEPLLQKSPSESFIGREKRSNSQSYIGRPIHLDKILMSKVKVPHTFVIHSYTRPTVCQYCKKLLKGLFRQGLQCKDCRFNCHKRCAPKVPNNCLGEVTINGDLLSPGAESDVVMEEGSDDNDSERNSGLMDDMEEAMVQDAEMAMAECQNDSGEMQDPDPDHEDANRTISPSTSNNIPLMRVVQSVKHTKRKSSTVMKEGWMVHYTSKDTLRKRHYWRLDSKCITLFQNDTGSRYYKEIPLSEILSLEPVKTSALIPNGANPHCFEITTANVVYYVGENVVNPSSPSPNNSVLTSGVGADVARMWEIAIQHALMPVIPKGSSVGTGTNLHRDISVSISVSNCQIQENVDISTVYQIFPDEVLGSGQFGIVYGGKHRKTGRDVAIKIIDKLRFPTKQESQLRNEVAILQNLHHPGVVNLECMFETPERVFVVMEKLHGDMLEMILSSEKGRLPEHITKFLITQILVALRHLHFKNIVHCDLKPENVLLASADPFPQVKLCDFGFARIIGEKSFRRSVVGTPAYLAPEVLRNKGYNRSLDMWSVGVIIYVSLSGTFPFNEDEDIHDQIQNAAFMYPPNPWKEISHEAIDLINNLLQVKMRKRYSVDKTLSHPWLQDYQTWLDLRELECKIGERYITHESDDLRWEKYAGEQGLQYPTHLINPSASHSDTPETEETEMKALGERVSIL
DTT redox prof = compounds producing H2O2 with reducing agent – biochemical, NIH compound library profiling, artefact control for MLSCN library redox annotation, primary screen. activation, % at 10 µM. DTT-dependent redox cycling H2O2, phenol red/HRP absorbance; 100% = 100 µM peroxide control, 0% = buffer. AID 878. actives 0.03% (n = 200,000);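 active means activation of at least 50% relative to the plate's high and low controls in the primary single-dose screen; inactive means activation below 50%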;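 further: compound incubated with DTT at 0.8 mM final as the reducing agent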
Mdm2 ligase inh = Mdm2 E3 ligase (human) inhibition. Q00987. cell-based MDM2 ubiquitination luciferase reporter, 2 h; 0 = plate control, 100 = twice control, blank-subtracted. signal enhancement, % at 5 µM. actives 0.11% (n = 210,000). AID 1230;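 active means signal enhancement of 30% or more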;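 further: luminescence tracks abundance of the self-degrading MDM2-luciferase fusion protein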
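system = mammalian cells stably expressing self-ubiquitinating, self-degrading MDM2 E3–luciferase fusion | quantity = 2000 cells per well seeded | incubation = 4 h cell settling then 2 h compound exposure, 37 °C | signal = SteadyLite luminescence, 15 min reagent step | benchmarks = plate control and blank wells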
KCC2 mod = modulates chloride dependent transport by human KCC2 | KCC2 cells, thallium flux FluoZin-2 fluorescence | Q9H2X9 | B-score of Tl+ flux slope (higher = more flux/activation; lower = inhibition) at 10 µM | actives 2.2% (n = 190,000);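 active means thallium flux slope and its plate-corrected score both differing from the plate sample mean at a set confidence after two filtering rounds, in either direction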;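 further: slope of fluorescence scaled to starting intensity during 10 to 20 s after thallium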
ROMK hit retest = human ROMK channel modulation, retest confirmation. shares compounds with ROMK primary. ROMK thallium flux, fluorescence ratio; stronger effect = lower value. normalized thallium flux (F/F0 slope) at 10 µM. actives 54% (n = 3,000). AID 1917;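 active means Flux at 10 µM at least 3 SD below or above vehicle control mean in one or both replicates; inconclusive means no clear call, values can overlap the other calls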
Hits are given with their value; 0 = inactive; ? = inconclusive; - = not tested or not shown. Rows were chosen to be rich in hits. Some 3.4% of all compounds tested hit in one or more screens of this group.

SMILES | ROMK primary | p97 ATPase inh | PKD1 inh | DTT redox prof | Mdm2 ligase inh | KCC2 mod | ROMK hit retest
COc1ccccc1N1CCN(CCNC(=O)Nc2cccc(C)c2C)CC1 | -2.8 | 0 | 0 | 0 | 0 | 0 | 0.059
CCc1nnc(NC(=O)CN2CCN(c3nc(-c4ccccc4)cs3)CC2)s1 | 0 | 0 | 0 | 0 | 0 | - | -
c1cc2c3c(cccc3c1)NC1(CCC3(CC1)Nc1cccc4cccc(c14)N3)N2 | - | 0 | - | - | 0 | 0 | 0.0495
CCc1nnc(NC(=O)c2sc3nc4c(cc3c2N)CCCCCC4)s1 | - | 0 | 0 | 0 | 0 | 0 | -
NC1=NC(c2ccc(Cl)cc2)C(C(=O)c2ccccc2)N1 (stereo not given) | 0 | 0 | - | - | 0 | 0 | -
Cc1ccc(Nc2nc(COC(=O)COc3ccc(C=O)cc3)cs2)cc1 | - | 0 | 0 | - | 0 | 0 | -
CC(=O)NCCNC(=O)[C@H](Cc1ccccc1)NC(=O)c1cccs1 | 2.4 | 0 | 0 | 0 | 0 | 0 | 0
N#Cc1c(Oc2ccc3ccccc3c2)sc(C(=O)c2ccccc2)c1N | - | 0 | 0 | 0 | 0 | 0 | -
O=C(NNC(=S)Nc1ccc(Br)cc1Cl)c1ccncc1 | 6 | 0 | 0 | 0 | 0 | 0 | 0.11
CCC1=Nc2cc(C(=O)NCCCOC)ccc2Sc2ccccc21 | 0 | 0 | 0 | 0 | 0 | 0 | -
CCOc1cccc(NC(=O)/C(C#N)=C\c2cccnc2)c1 | -3.3 | 0 | 0 | 0 | 0 | 0 | 0.047
Cc1ccc(NC(=S)Nc2cccc3cnccc23)cc1 | 0 | 0 | 0 | 0 | 0 | 0 | -
CCCC(=O)n1nc(-c2ccc(OC)cc2)nc1N | - | 0 | 0 | 0 | 0 | - | -
CC(C)c1nc2c(c(=O)c3ccccc3n2C)c(=O)n1-c1ccc(F)cc1 | - | 0 | 0 | 0 | 0 | 0 | -
Cc1ccc(C(=O)N2C(CC(=O)Nc3ccc(Cl)cc3)C(=O)NC3CCCCC32)cc1 (stereo not given) | - | 0 | 0 | 0 | 0 | 0 | 0.067
O=C(CCCCCN1C(=O)c2ccccc2C1=O)Nc1ccc(S(=O)(=O)N2CCCCC2)cc1 | 0 | 0 | 0 | 0 | 0 | 0 | -
Cc1ccc2c(c1)c(-c1ccccc1)nc1nnnn12 | 0 | 0 | 0 | 0 | 0 | 0 | -
CC1=C(C(=O)OCC(Cl)(Cl)Cl)N2C(=O)C(NC(=O)Cc3ccccc3)C2SC1 (stereo not given) | -3.1 | 0 | 0 | 0 | 0 | 0 | 0.061
CCOC(=O)Cn1cc(C#N)c2ccccc21 | 0 | 0 | 0 | 0 | 0 | 0 | -
COc1cc(-c2nc3cnccn3c2Nc2ccc(C)cc2)ccc1O | -3.4 | 0 | 0 | 0 | 0 | - | 0.066
Cc1ccc(C(=O)NNc2c3ccccc3nc3ccccc23)cc1 | - | 0 | - | - | 0 | 0 | -
Cc1cc2nnc(SCC(=O)Nc3cccc(S(=O)(=O)N4CCOCC4)c3)n2c2ccccc12 | - | 0 | 0 | 0 | 0 | 0 | 0
CCOC(=O)c1c(-c2ccc(OC)cc2)csc1NC(=O)CSc1ncnc2sccc12 | - | 0 | 0 | 0 | 0 | 0 | -
COc1ccc(CN2CCSCC2)cc1C | 3.3 | 0 | 0 | 0 | 0 | - | 0
O=C(Cc1cccs1)NCc1ccc(F)cc1 | 0 | 0 | 0 | 0 | 0 | 0 | -
SMILES | ROMK primary | p97 ATPase inh | PKD1 inh | DTT redox prof | Mdm2 ligase inh | KCC2 mod | ROMK hit retest
O=C(O)CC1=C(O)C(=O)N(c2ccccc2)C1c1ccc(Cl)cc1 (stereo not given) | 0 | 0 | 0 | 0 | 0 | 0 | -
O=C(Nc1cc(C(=O)N2CCOCC2)ccc1N1CCCC1)c1cccs1 | - | 0 | 0 | 0 | 0 | 0 | -
O=C(/C=C/c1c(Cl)cccc1Cl)NCc1ccco1 | 1.66 | 0 | 0 | 0 | 0 | 0 | 0
O=C(NCC(c1ccco1)N1CCCCC1)c1ccc(OCc2ccccc2)cc1 (stereo not given) | -3.24 | 0 | 0 | 0 | 0 | - | 0
Cc1cccc(NC(=O)C(c2ccccc2Cl)N2CCOCC2)c1 (stereo not given) | - | 0 | 0 | 0 | 0 | 0 | -
O=C(Nc1ccc(Cl)cc1)c1cccs1 | 0 | 0 | 0 | 0 | 0 | 0 | -
O=C(CSc1ncc(-c2ccccc2)n1C1CCCC1)N1CCc2ccccc21 | -2.7 | 0 | 0 | 0 | 0 | - | ?
CCOC(=O)c1c(NC(=O)CSc2nnc(-c3ccccc3)o2)sc(C(C)=O)c1C | - | 0 | 0 | 0 | - | 0 | -
O=C(NC(=S)N1CCCc2ccccc21)c1ccccc1 | - | 0 | 0 | 0 | 0 | - | -
COc1ccc(NC(=O)Nc2ccc(F)cc2)c(C)c1 | -2.07 | 0 | 0 | 0 | 0 | 0 | 0
Cc1nc([N+](=O)[O-])c(Sc2nc3ccccc3n2C)n1Cc1ccccc1 | -2.97 | 0 | 0 | 0 | 0 | 0 | 0.0557
CCc1cccc(CC)c1NC(=O)COC(=O)CC1c2ccccc2CCN1S(=O)(=O)c1ccc(F)cc1 (stereo not given) | -3.8 | 0 | 0 | 0 | 0 | - | 0.06
Cc1ccc2nc(SCC(=O)Nc3ncccn3)[nH]c2c1 | 0 | 0 | - | - | 0 | 0 | -
O=C(COC(=O)c1ccc(Cl)nc1)c1ccc2c(c1)OCCO2 | -2.18 | 0 | 0 | 0 | 0 | 0 | 0
CCN(Cc1ccccc1)C(=O)C1CCN(C/C(C)=C/c2ccccc2)CC1 | 0 | 0 | 0 | 0 | 0 | 0 | -
CCCCN(C(=S)Nc1ccc(F)cc1)c1c(N)n(CCC)c(=O)[nH]c1=O | 0 | 0 | 0 | 0 | 0 | 0 | -
Fc1ccc(CSc2nncn2NCc2ccccc2)cc1 | - | 0 | 0 | 0 | - | 0 | -
COc1ccc(C2OC(=O)Cc3cc(OC)c(OC)cc32)cc1 (stereo not given) | -2.5 | 0 | 0 | 0 | 0 | 0 | 0
CN(c1ccccc1C(=O)Nc1cccc(C(F)(F)F)c1)S(C)(=O)=O | - | 0 | 0 | 0 | 0 | 0 | -
OC(CNC1CCCCC1)COCCOc1ccc(Br)cc1 (stereo not given) | -4.1 | 0 | 0 | 0 | 0 | 0 | 0.059
Cc1cc(NC(=O)CSc2nnc(-c3cccnc3)n2N)no1 | 0 | 0 | 0 | 0 | 0 | 0 | -
Cc1cc(=O)oc2c1ccc1oc(/C(=N/O)c3ccccc3)c(C)c12 | - | 0 | 0 | 0 | 0 | 0 | -
Cn1nc(CC(=O)NCc2ccc(C(F)(F)F)cc2)c2ccccc2c1=O | 0 | 0 | 0 | 0 | 0 | 0 | -
CC(=O)n1cc(N(C(=O)CCl)c2ccccc2)c2ccccc21 | -2.8 | 0 | - | - | 0 | 0 | ?
N#C/C(=C\c1cccnc1)C(=O)Nc1ccccc1 | -4.2 | 0 | 0 | 0 | - | 0 | 0.053
C=C(C)Cn1c(CCNC(=O)C(C)(C)C)nc2ccccc21 | - | 0 | 0 | 0 | 0 | 0 | -
Cc1csc2nc3cc(C(N)=O)ccc3c(=O)n12 | - | - | - | - | 0 | 0 | 0

Source: PubChem (several laboratories)
